molecular target: D(3) dopamine receptor (Homo sapiens, UniProt P35462); test: Competitive inhibition of [3H]spiperone binding to the human dopamine receptor D3 expressed in CHO cells, expressed as 10log Ki; type: cell-based
Outline: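 Displacement of [3H]spiperone from human dopamine D3 receptors expressed in CHO K1 cells. Four to six test concentrations, each run in triplicate. IC50 from nonlinear regression, converted to Ki (nM) by Cheng–Prusoff, then reported as 10log Ki.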

Chain of D(3) dopamine receptor (P35462 whole entry): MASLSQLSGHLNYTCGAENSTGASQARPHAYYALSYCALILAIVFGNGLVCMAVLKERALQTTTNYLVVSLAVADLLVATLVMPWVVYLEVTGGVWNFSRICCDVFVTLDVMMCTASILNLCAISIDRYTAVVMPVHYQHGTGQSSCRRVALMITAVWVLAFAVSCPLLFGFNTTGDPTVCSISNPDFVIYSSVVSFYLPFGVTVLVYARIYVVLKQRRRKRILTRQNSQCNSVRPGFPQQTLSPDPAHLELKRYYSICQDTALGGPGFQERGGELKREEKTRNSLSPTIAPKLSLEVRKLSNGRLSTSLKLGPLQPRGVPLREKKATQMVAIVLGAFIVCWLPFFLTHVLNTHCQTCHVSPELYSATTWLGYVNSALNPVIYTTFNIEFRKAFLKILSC

SMILES | Ki [nM]
COc1c(C(=O)NCCN2CCN(c3ccc4ccccc4n3)CC2)cc(Br)c2ccccc12 | 251
COc1c(C(=O)NCCN2CCN(c3ccc(F)cc3F)CC2)cc(Br)c2ccccc12 | 200
COc1c(Cl)cc(Cl)c(O)c1C(=O)NCCN1CCN(c2cccc(Cl)c2Cl)CC1 | 501
COc1c(C(=O)NCCN2CC=C(c3ccccc3)CC2)cc(Br)c2ccccc12 | 20
CCc1cc(Cl)c(O)c(C(=O)NCCN2CCN(c3ccccc3)CC2)c1OC | 1580
COc1ccc(Br)c(O)c1C(=O)NCCN1CCN(c2ccccc2)CC1 | 398
COc1ccc(Br)cc1C(=O)NCCN1CCN(c2ccccc2)CC1 | 316
COc1c(C(=O)NCCN2CCN(c3ccc(Cl)c(Cl)c3)CC2)cc(Br)c2ccccc12 | 200
COc1c(C(=O)NCCN2CCN(c3cccc(C)c3)CC2)cc(Br)c2ccccc12 | 316
COc1c(C(=O)NCCN2CCN(c3ccc(C)cc3)CC2)cc(Br)c2ccccc12 | 251
CCOc1c(C(=O)NCCN2CCN(c3ccccc3)CC2)cc(Br)c2ccccc12 | 251
COc1c(Cl)cc(Cl)c(O)c1C(=O)NCCN1CCN(c2ccccc2)CC1 | 1000
COc1c(C(=O)NCCN2CCN(c3cccc(C(F)(F)F)c3)CC2)cc(Br)c2ccccc12 | 251
COc1c(C(=O)NCCN2CCN(c3ccccc3)CC2)cc2ccccc2c1Br | 316

The remaining lines, values ahead:

Ki [nM] | SMILES
126 | CCOc1c(C(=O)NCCN2CCN(c3cccc(C(F)(F)F)c3)CC2)cc(Br)c2ccccc12
100 | COc1c(C(=O)NCCN2CCN(c3ccc(Cl)cc3Cl)CC2)cc(Br)c2ccccc12
79.4 | CCOc1c(C(=O)NCCN2CCN(c3ccccc3OC)CC2)cc(Br)c2ccccc12
79.4 | COc1c(C(=O)NCCN2CCN(c3ccccn3)CC2)cc(Br)c2ccccc12
79.4 | COc1c(C(=O)NCCN2CCC(c3ccccc3)CC2)cc(Br)c2ccccc12
79.4 | CCOc1c(C(=O)NCCN2CCN(c3ccccn3)CC2)cc(Br)c2ccccc12
79.4 | COc1ccccc1N1CCN(CCNC(=O)c2cc(Br)c3ccccc3c2OC)CC1
63.1 | COc1c(C(=O)NCCN2CCN(c3ccccc3C)CC2)cc(Br)c2ccccc12
50.1 | COc1c(C(=O)NCCN2CCN(c3cccc(Cl)c3C)CC2)cc(Br)c2ccccc12
50.1 | COc1c(C(=O)NCCN2CCN(c3ccccc3C#N)CC2)cc(Br)c2ccccc12
50.1 | COc1c(C(=O)NCCN2CCN(c3ccccc3)CC2)cc(Cl)c2ccccc12
39.8 | COc1c(C(=O)NCCN2CCN(c3ccccc3Cl)CC2)cc(Br)c2ccccc12
39.8 | COc1c(C(=O)NCCN2CCN(c3cccc(Cl)c3Cl)CC2)cc(Cl)c2ccccc12
25.1 | COc1c(C(=O)NCCN2CCN(c3ccccc3)CC2)cc(Br)c2ccccc12

molecular target: not listed separately; test: Competitive inhibition of [3H]spiperone binding to the human dopamine receptor D3 expressed in CHO cells, expressed as 10log Ki

SMILES | Log Ki(nM)
COc1c(C(=O)NCCN2CCN(c3cccc(Cl)c3)CC2)cc(Br)c2ccccc12 | 1.6

Reference: ChEMBL document CHEMBL1129965, “GRID/GOLPE 3D quantitative structure-activity relationship study on a set of benzamides and naphthamides, with affinity for the dopamine D3 receptor subtype” (J Med Chem, 1997)
